{"data": "Results collected from several papers", "effect on": "cell growth or viability", "note": "Lines come from different studies, so protocols differ."}
{"SMILES": "COC(=O)CNC(=O)C(=O)OC", "cell line": "OCI-Ly1", "technique": "ATP luminescence", "tested at": "0.5 µM", "time": "5 days", "quantity": "viability", "result": "168%"}
{"SMILES": "C[C@H](Nc1ccc2c(c1)OCCn1cc(N3C(=O)OC[C@H]3C(F)F)nc1-2)C(N)=O", "cell line": "ESS-1", "technique": "ATP luminescence", "time": "5 days", "quantity": "EC50", "result": "341 nM"}
{"SMILES": "CCCCCCCCCCCCCCCCCCOc1cccc(CC(=O)OCC[N+](CC)(CC)CC)c1", "cell line": "HOP-62", "technique": "SRB", "tested at": "10 µM", "quantity": "inhibition", "result": "30.9%"}
{"SMILES": "O=C(CCCCCCSc1ccc2ccccc2c1)NO", "cell line": "OCI-Ly1", "technique": "ATP luminescence", "tested at": "0.1 µM", "time": "5 days", "quantity": "viability", "result": "194%"}
{"SMILES": "CCCCCCCCCCCCCCCCCCOc1cccc(CC(=O)OCCC[N+](C)(C)C)c1", "cell line": "HOP-62", "technique": "SRB", "tested at": "10 µM", "quantity": "inhibition", "result": "15.9%"}
{"SMILES": "Cc1n[nH]c2ccc3nc(-c4ccc(C(=O)NCCN(C)C)cc4F)c4c(c3c12)CCCCC4", "cell line": "K562", "technique": "resazurin", "time": "72 h", "quantity": "GI50", "result": "2000 nM"}
{"SMILES": "O=C(CCCCCCC(=O)Nc1ccccc1)NO", "cell line": "OCI-Ly1", "technique": "ATP luminescence", "tested at": "0.1 µM", "time": "5 days", "quantity": "viability", "result": "162%"}
{"SMILES": "CN(C)CCNC(=O)c1ccc(-c2nc3ccc4[nH]ncc4c3c3c2CCCC3)cc1", "cell line": "K562", "technique": "resazurin", "time": "72 h", "quantity": "GI50", "result": "1300 nM"}
{"SMILES": "O=C(Nc1ccc(C2CCCCC2)cc1)[C@H]1O[C@H](O[C@@H]2[C@@H](OCc3ccc4ccccc4c3)[C@H](O[C@H]3O[C@H](CNS(=O)(=O)O)[C@@H](OCc4ccc5ccccc5c4)C[C@H]3NS(=O)(=O)O)[C@@H](NS(=O)(=O)O)C[C@H]2NS(=O)(=O)O)[C@H](OCc2ccc3ccccc3c2)[C@@H](NS(=O)(=O)O)[C@@H]1OCc1ccc2ccccc2c1", "cell line": "4T1", "technique": "CCK-8", "tested at": "120 µM", "time": "48 h", "quantity": "viability", "result": "5 to 10%"}
{"SMILES": "Cc1n[nH]c2ccc3nc(-c4ccc(C(=O)NCCN5CCCC5)cc4)c4c(c3c12)CCCC4", "cell line": "K562", "technique": "resazurin", "time": "72 h", "quantity": "GI50", "result": "2300 nM"}
{"SMILES": "CCCCCCCCCCCCCCCCCCOc1ccccc1CC(=O)OCC[N+](C)(C)C", "cell line": "HOP-62", "technique": "SRB", "tested at": "10 µM", "quantity": "inhibition", "result": "95.1%"}
{"SMILES": "NC(=O)c1ccc(-c2nc3ccc4[nH]ncc4c3c3c2CCCC3)cc1", "cell line": "K562", "technique": "resazurin", "time": "72 h", "quantity": "GI50", "result": "7600 nM"}
{"SMILES": "CCCCCCCCCCCCCCCCCCOc1ccccc1CC(=O)OCC[N+](CC)(CC)CC", "cell line": "HOP-62", "technique": "SRB", "tested at": "10 µM", "quantity": "inhibition", "result": "59%"}
{"SMILES": "O=C(/C=C/c1cccc(C(=O)NO)c1)NO", "cell line": "OCI-Ly1", "technique": "ATP luminescence", "tested at": "0.1 µM", "time": "5 days", "quantity": "viability", "result": "181%"}
{"SMILES": "O=C(NCC1CC1)c1ccc(-c2nc3ccc4[nH]ncc4c3c3c2CCCC3)cc1", "cell line": "K562", "technique": "resazurin", "time": "72 h", "quantity": "GI50", "result": "> 10000 nM"}
